Compound activity: PubChem BioAssay, several laboratories
Tb hexokinase – Trypanosoma brucei hexokinase 1 inhibitors, primary screen, biochemical, G6PDH-coupled NADH absorbance, MLSCN library | hit rate 0.11% among 220,000 | hexokinase 1 [Trypanosoma brucei] | AID 1430, 2008 | recombinant TbHK1, G6PDH-coupled NADH A340 | inhibition, % at 10 µM;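 active means inhibition of 50% or more in the single-dose primary screen; inactive means inhibition below 50%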
p97 inhibitor – inhibitors of human p97 ATPase, primary screen, biochemical. Transitional endoplasmic reticulum ATPase (Homo sapiens), P55072. recombinant p97 ATPase, Kinase-Glo ATP luminescence, 3 h. inhibition, % at 8 µM. hit rate 0.42% among 220,000. AID 1481, 2009; in the data active means inhibition above about 15%;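 further: 0% = DMSO vehicle and 100% = wells lacking enzyme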
Runt-SMMHC FRET – inhibitors of RUNX1 Runt–CBFb-SMMHC binding, primary screen, biochemical, FRET, Cerulean-Runt, Venus-CBFb-SMMHC, uHTS; Runt-related transcription factor 1 (Homo sapiens) + Core-binding factor subunit beta …; Cerulean-Runt/Venus-CBFb-SMMHC FRET ratio 530/480, 1 h; inhibition, % at 20 µM; hit rate 0.74% among 220,000; AID 1434, 2008;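 active means mean inhibition across duplicate retests at 20 µM reaching about 50%, limit read from the data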;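 further: 0% = DMSO wells and 100% = wells with excess untagged CBFb-SMMHC; inhibitors lower the FRET ratio by blocking Runt binding to CBFb-SMMHC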
Target sequence (Q01196 whole entry, looked up): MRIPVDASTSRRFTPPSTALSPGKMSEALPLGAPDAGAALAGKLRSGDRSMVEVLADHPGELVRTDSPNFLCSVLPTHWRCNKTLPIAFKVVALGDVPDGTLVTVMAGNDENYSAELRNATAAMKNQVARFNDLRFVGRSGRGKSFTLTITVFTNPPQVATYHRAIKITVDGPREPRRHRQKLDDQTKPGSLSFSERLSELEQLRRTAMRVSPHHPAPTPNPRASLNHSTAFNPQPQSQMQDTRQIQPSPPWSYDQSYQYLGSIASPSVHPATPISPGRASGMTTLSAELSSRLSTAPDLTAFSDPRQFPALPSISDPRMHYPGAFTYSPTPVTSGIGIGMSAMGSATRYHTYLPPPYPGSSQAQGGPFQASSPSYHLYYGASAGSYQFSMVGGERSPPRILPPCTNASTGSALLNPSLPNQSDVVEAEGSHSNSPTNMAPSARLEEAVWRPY
Target sequence (Q13951 whole entry, looked up): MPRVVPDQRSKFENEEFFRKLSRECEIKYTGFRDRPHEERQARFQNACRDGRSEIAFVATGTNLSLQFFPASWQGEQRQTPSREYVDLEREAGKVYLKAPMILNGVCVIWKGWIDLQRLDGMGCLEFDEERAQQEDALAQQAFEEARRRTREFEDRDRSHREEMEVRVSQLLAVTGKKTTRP
RanGTP-Imp inh – inhibitors of RanGTP-importin-beta interaction, primary screen, biochemical, FRET, CFP-Ran, YFP-importin-beta, homogeneous | Ran GTPase (GTP-bound) - importin-beta complex | cell-free CFP-Ran/YFP-importin-beta FRET ratio | inhibition, % (concentration not given with the values) | hit rate 1.1% among 300,000 | AID 2216, 2009;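 active means more than half of the replicate wells show a fall in the fluorescence ratio signal beyond about 16%, limit read from the data, passing the limit was not always enough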;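 further: 0% = DMSO wells and 100% = Ran loaded with GDP instead of GTP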
Hck Nef HTS – inhibitors of Nef-activated human Hck kinase, primary screen, biochemical, Z-Lyte FRET, 384-well, Hck-YEEI; Recombinant Hck-YEEI plus Nef, Z-Lyte FRET kinase assay; hit rate 0.68% among 220,000; inhibition, % at 20 µM;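 active means Hck-Nef kinase inhibition above about 50%, limit read from the data; inactive means inhibition below that limit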;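 further: 0% = DMSO with Hck plus Nef and 100% = Hck alone without Nef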
Runt-CBFb FRET – inhibitors of RUNX1 Runt–CBFb binding, primary screen, biochemical, FRET, Cerulean-Runt, Venus-CBFb, uHTS | Cerulean-Runt/Venus-CBFb FRET ratio 530/480, 1 h | inhibition, % at 20 µM | hit rate 0.46% among 220,000 | AID 1496, 2009;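 active means inhibition over about 50% at 20 µM in the single-dose screen, limit read from the data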;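 further: 0% = DMSO wells and 100% = excess unlabeled CBFb competitor control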
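test system = Cerulean-Runt domain fusion protein, energy donor | probe or stimulus = Venus-CBFb binding partner, 100 nM | incubation = two 1 h room-temperature incubations shielded from light | detection = fluorescence energy transfer, 422 nm excitation, 530/480 nm emission | measure = loss of energy transfer signal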
An asterisk follows results filed as active; ? = inconclusive; · = no result shown. Hits are enriched below; roughly 2.1% of the tested compounds scored in any of these assays.

SMILES	Tb hexokinase	p97 inhibitor	Runt-SMMHC FRET	RanGTP-Imp inh	Hck Nef HTS	Runt-CBFb FRET
COc1ccc(/C=C/C(=O)OCC(=O)Nc2ccc3[nH]c(=O)[nH]c3c2)cc1OC	·	·	·	-1	·	·
OCCCc1nc2n(n1)C(c1ccccc1Cl)C=C(c1cccs1)N2 (configuration not stated)	-12	5	78*	34*	-3	19
COc1cc2c(cc1NC(=O)/C=C/c1ccc([N+](=O)[O-])cc1)oc1ccccc12	-5	7	-4	0	5	-4
CC(C)OC(=O)c1cc(C(=O)c2cc(Br)ccc2O)coc1=N	-10	2	10	-2	4	2
CCN(CC)c1ccc2c(C)c(-c3ccc(N)cc3)c(=O)oc2c1	-4	4	64*	136*	7	48
N#C/C(=C\c1ccc(N2CCOCC2)o1)C(=O)NCCc1ccccc1	-4	-3	94*	53*	11	14
COC(/C=C/Nc1ccc(Cl)cc1)=C(C#N)C#N	6	-4	4	27*	18	0
CCCn1nc(NC(=O)c2ccco2)c2cc3ccccc3nc21	2	-1	58	46*	20	15
O=C(O)c1cccc(COc2cccc3ccccc23)c1	·	·	·	0	·	·
COc1c2ccoc2c(OC[C@@H](O)C(C)(C)OC)c2oc(=O)ccc12	-3	1	84*	8	3	30
CCOc1ccc(CCNC(=O)c2cc(=O)[nH]c3ccc(S(=O)(=O)N(CC)CC)cc23)cc1OCC	·	·	·	1	·	·
Cc1oc(-c2ccc(Cl)cc2)cc1-c1nn2c(-c3ccoc3C)nnc2s1	17	12	18	-2	59*	32
N#CC1=C(N)Oc2cc(O)ccc2C1c1ccccc1 (configuration not stated)	3	-4	65*	53*	-8	49
COCCn1c(=N)c(C(=O)NCCc2ccc(OC)cc2)cc2c(=O)n3cccc(C)c3nc21	-5	1	114*	78*	13	108*
O=c1oc2c(CN3CCCCC3)c(O)ccc2cc1-c1nc2ccccc2[nH]1	·	·	57*	·	·	18
Cc1ccc(N(CC(=O)NC2CCCCC2)C(=O)CNC(=O)c2ccco2)cc1C	·	·	·	1	·	·
O=C(Nc1nc(-c2cccnc2)cs1)c1ccccc1[N+](=O)[O-]	-4	7	-1	18*	27	2
COc1ccccc1NC(=O)CN1CCN(CC(=O)Nc2ccc(F)cc2F)CC1	·	·	·	-1	·	·
Cc1nn(-c2ccc(Cl)cc2)c(=O)c2ccccc12	-4	3	5	-2	10	2
S=C(Nc1ccc2c(c1)OCO2)N1CCN(Cc2ccco2)CC1	-9	1	1	3	11	1
Cc1cc(N)ccc1N1CCCC1	18	17*	-14	1	3	-4
O=c1nc(-c2ccccc2)c2ccccc2[nH]1	-8	5	0	-4	5	1
COCCN(C(=O)COc1ccccc1C#N)c1c(N)n(Cc2ccccc2)c(=O)[nH]c1=O	·	·	·	-1	·	·
O=C1NC2(CCCCC2)C(=O)N1c1cccc(Cl)c1	·	·	·	1	·	·
CCC(C)(C)n1nnnc1C(c1cc2cccc(C)c2[nH]c1=O)N1CCN(C(=O)c2ccco2)CC1 (configuration not stated)	-13	-1	-131	17*	0	-18
SMILES	Tb hexokinase	p97 inhibitor	Runt-SMMHC FRET	RanGTP-Imp inh	Hck Nef HTS	Runt-CBFb FRET
Cc1ccc2oc(-c3ccc(NC(=O)c4ccc5c(c4)OCO5)cc3)nc2c1	-14	6	-10	2	26	67*
Cc1ccc(S(=O)(=O)NCCC(=O)OCC(=O)NC(=O)c2cccn2C)cc1	-12	6	2	5	24	-1
Cc1cc2c(cc1S(=O)(=O)CCC(=O)NCCc1ccccc1)OCC(=O)N2	·	·	·	-1	·	·
CCOc1ccc2nc(NCCNC(=O)Nc3ccccc3)c(C#N)cc2c1	14	10	25	86*	25	8
CCSc1nc2sc3c(c2c(=O)n1-c1ccccc1C)CCN(C)C3	·	·	·	-13	·	·
COc1ccc(OC)c(NC(=O)Cc2ccc(NC3=NC4CS(=O)(=O)CC4S3)cc2)c1 (configuration not stated)	·	·	·	-1	·	·
N#CC1=C(N)C(C#N)(C#N)[C@H](c2ccncc2)[C@H]2CN(C(=O)OCc3ccccc3)CC=C12	-1	-3	18	11	-6	13
O=C(NCc1ccco1)c1cnn2c(C(F)(F)F)cc(-c3cccs3)nc12	3	-1	52*	?	1	36
Cc1sc2ncnc(SCC(=O)N3CCCC(C(F)(F)F)C3)c2c1C (configuration not stated)	·	·	·	0	·	·
COC(=O)/C(C#N)=C/c1c(N2CCCCCC2)nc2ccccn2c1=O	·	·	·	4	·	·
CCC(CC)c1nnc(NC(=O)C2COc3ccccc3O2)s1 (configuration not stated)	0	-1	1	21*	0	-1
Cc1cccc(N/N=C(\C(N)=O)C2=NC(C)(C)Cc3ccccc32)c1	-16	-1	-2	4	65*	-7
O=C(NNc1c2ccccc2nc2ccccc12)c1ccccc1O	0	10	48	·	58*	14
Cc1[nH][nH]c(=O)c1C(c1c(C)[nH][nH]c1=O)c1cn(Cc2cccc3ccccc23)c2ccccc12	-5	27*	-6	·	0	-1
N#Cc1cc(Oc2cccc3cccnc23)c(-n2nnc3ccccc32)cc1C#N	-7	6	-62	21*	0	-21
Cc1nc2ccn(Cc3ccccc3)c(=O)c2cc1C(=O)N1CCN(c2ccccc2)CC1	·	·	·	92*	·	·
Cc1ccnc(NC(=O)c2ccc(OCC3CCCO3)cc2)c1 (configuration not stated)	·	·	·	5	·	·
